Experimental data: ChEMBL document CHEMBL1135596, “Synthesis and evaluation of indenopyrazoles as cyclin-dependent kinase inhibitors. 2. Probing the indeno ring substituent pattern” (J Med Chem, 2002)

Experiments:
AG1523 = assay: Toxicity tested against normal human fibroblast cell line (AG1523); assay type: functional, cell-based
Method in brief: (§1)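 Sulforhodamine B growth assay. HCT116 colon carcinoma or AG1523 normal fibroblasts were seeded in McCoy's 5A with 5% FBS, at a density allowing 3-5 doublings. Incubation was 5 days (HCT116) or 6 days (AG1523) at 37 °C, 5% CO2. Cells were fixed with cold TCA, stained with 0.4% SRB, and dye was dissolved in 10 mM Tris base; OD read at 570 nm.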

[1] = molecular target: T1, Cyclin-dependent kinase 2/cyclin E (Homo sapiens, UniProt P24941); assay: Inhibition of Cyclin-dependent kinase 2-cyclin E; assay type: protein-complex assay
Method in brief: (§2)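 CDK2/his-cyclin E in 50 mM Tris-HCl pH 7.6, 10 mM MgCl2, 10% DMSO, 1 mM DTT, 50 µM ATP, 0.05 µCi [γ-32P]ATP, 6 µM GST-Rb. Incubated at room temperature, stopped with cold PBS containing 100 mM EDTA, 10 mM ATP, BSA and NP40. 32P incorporation into Rb measured; IC50 by fit of v/vo to [I] with slope factor.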

[2] = molecular target: T2, Cyclin-dependent kinase 4/cyclin D1 (Homo sapiens, UniProt P11802); assay: Inhibition of Cyclin-dependent kinase 4-cyclin D1; assay type: protein-complex assay
Method in brief: (§3)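 CDK4/cyclin D1 from extracts of co-expressing cells; 50 mM Tris-HCl pH 7.6, 10 mM MgCl2, 10% DMSO, 1 mM DTT, 50 µM ATP with [γ-32P]ATP, 6 µg GST-Rb (Rb aa 378-928). Started with 4 units enzyme, 15 min at room temperature, stopped with EDTA/ATP buffer. Labeled GST-Rb captured on GSH-Sepharose and counted by scintillation. IC50 from fit of v/vo versus [I] with slope term.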

HCT-116 [3] = assay: Toxicity tested against transformed human colon cancer cell line (HCT116); assay type: functional, cell-based; method in brief: as §1
HCT-116 [4] = assay: Effect of serum protein binding on inhibition of transformed cell line(PB HCT116) proliferation; assay type: functional, cell-based; details: Homo sapiens
Method in brief: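 HCT116 cells were grown as in the SRB assay, with 45 mg/mL human serum albumin plus 1 mg/mL α1-acid glycoprotein added together with graded compound. Growth was read out by MTT: 1 mg/mL solution added, 4 h at 37 °C. Formazan was solubilized in 0.04 N HCl/isopropanol and absorbance read at 570 nm against a 630 nm reference.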

[5] = molecular target: T1, Cyclin-dependent kinase 2/cyclin E; assay: Compound was evaluated for inhibition of Cyclin-dependent kinase 2-cyclin E; assay type: protein-complex assay; method in brief: as §2
[6] = molecular target: T2, Cyclin-dependent kinase 4/cyclin D1; assay: Compound was evaluated for 50% inhibition of Cyclin-dependent kinase 4-cyclin D1; assay type: protein-complex assay; method in brief: as §3

T2 sequence (P11802 whole entry, the tested form may be a part): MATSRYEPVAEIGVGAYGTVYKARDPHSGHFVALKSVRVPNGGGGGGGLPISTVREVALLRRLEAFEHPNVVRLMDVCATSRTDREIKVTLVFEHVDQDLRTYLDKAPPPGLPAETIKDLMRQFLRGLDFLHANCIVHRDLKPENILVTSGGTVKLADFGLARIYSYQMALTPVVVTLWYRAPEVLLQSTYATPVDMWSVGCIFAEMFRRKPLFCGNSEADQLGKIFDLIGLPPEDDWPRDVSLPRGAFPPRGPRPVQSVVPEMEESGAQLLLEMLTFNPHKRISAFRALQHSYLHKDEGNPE
T2 sequence (P24385 whole entry, further chain, the tested form may be a part): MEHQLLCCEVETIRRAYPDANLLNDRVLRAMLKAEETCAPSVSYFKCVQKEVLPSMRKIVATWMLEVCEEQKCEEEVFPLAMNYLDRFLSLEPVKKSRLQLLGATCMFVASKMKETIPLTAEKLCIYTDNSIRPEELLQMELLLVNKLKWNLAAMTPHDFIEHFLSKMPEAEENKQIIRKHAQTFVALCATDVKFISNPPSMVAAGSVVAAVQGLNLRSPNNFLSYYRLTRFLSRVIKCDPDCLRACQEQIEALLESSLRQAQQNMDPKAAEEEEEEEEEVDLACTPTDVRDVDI

| Structure (SMILES) | IC50 (AG1523) [nM] | IC50 [1] [nM] | IC50 [2] [nM] | IC50 (HCT-116 [3]) [nM] | IC50 (HCT-116 [4]) [nM] | IC50 [5] [nM] | IC50 [6] [nM] |
| --- | --- | --- | --- | --- | --- | --- | --- |
| COc1ccc(-c2[nH]nc3c2C(=O)c2c(NC(=O)NN(C)C)cccc2-3)cc1 | 385 | 5 | 21 | 28 | 1240 | – | – |
| COc1ccc(-c2[nH]nc3c2C(=O)c2c(NC(=O)CN4CCC(C(N)=O)CC4)cccc2-3)cc1 | 400 | – | – | – | – | 8 | 76 |
| COc1ccc(-c2[nH]nc3c2C(=O)c2c(NC(N)=O)cccc2-3)cc1 | 413 | – | – | 57 | 3200 | 7 | 66 |
| COc1ccc(-c2[nH]nc3c2C(=O)c2c(NC(=O)NN4CCN(C)CC4)cccc2-3)cc1 | 85 | – | – | 15 | – | 12 | 9 |
| COc1ccc(CNC(=O)Nc2cccc3c2C(=O)c2c(-c4ccc(OC)cc4)n[nH]c2-3)cc1 | – | – | – | – | – | 180 | > 1100 |
| COc1ccc(-c2c3c(nn2-c2ccccc2)-c2ccccc2C3=O)cc1 | – | – | – | – | – | > 280000 | > 200000 |
| COc1ccc(-c2[nH]nc3c2C(=O)c2c(NC(=O)NCc4ccccc4)cccc2-3)cc1 | – | – | – | – | – | 95 | 307 |
| COc1ccc(-c2[nH]nc3c2C(=O)c2c(NC(=O)CN4CCN(C)CC4)cccc2-3)cc1 | – | – | – | – | – | 12 | 125 |
| COc1ccc(-c2[nH]nc3c2C(=O)c2c(NC(=O)N(C)Cc4ccccc4)cccc2-3)cc1 | – | – | – | – | – | > 2300 | > 2300 |
| COc1ccc(-c2[nH]nc3c2C(=O)c2cc(O)ccc2-3)cc1 | – | – | – | – | – | – | 21500 |
| COc1ccc(-c2[nH]nc3c2C(=O)c2c(NC(=O)NN4CCCC4)cccc2-3)cc1 | – | – | – | – | – | 15 | 12 |
| COc1ccc(-c2[nH]nc3c2C(=O)c2c(NC(=O)Nc4ccccc4)cccc2-3)cc1 | – | – | – | – | – | 32 | 877 |
| COc1ccc(-c2[nH]nc3c2C(=O)c2c(NC(=O)CN4CCCCC4)cccc2-3)cc1 | – | – | – | – | – | 185 | > 1000 |
| COc1ccc(-c2[nH]nc3c2C(=O)c2c(NC(=O)NN4CCOCC4)cccc2-3)cc1 | 950 | – | – | 20 | 622 | 18 | 12 |
| COc1ccc(-c2[nH]nc3c2C(=O)c2cc(Cl)c(Cl)cc2-3)cc1 | – | – | – | – | – | – | 55500 |
| COc1ccc(-c2[nH]nc3c2C(=O)c2c(NC(=O)CN4CCSCC4)cccc2-3)cc1 | – | – | – | – | – | 54 | > 500 |
| COc1ccc(-c2[nH]nc3c2C(=O)c2c(NC(=O)CN4CCOCC4)cccc2-3)cc1 | – | – | – | – | – | 21 | 195 |
| COc1ccc(-c2[nH]nc3c2C(=O)c2ccncc2-3)cc1 | – | – | – | – | – | 4700 | 34500 |

| Structure (SMILES) | IC50 (AG1523) [nM] | IC50 [1] [nM] | IC50 [2] [nM] | IC50 (HCT-116 [3]) [nM] | IC50 (HCT-116 [4]) [nM] | IC50 [5] [nM] | IC50 [6] [nM] |
| --- | --- | --- | --- | --- | --- | --- | --- |
| COc1ccc(-c2[nH]nc3c2C(=O)c2cccnc2-3)cc1 | – | – | – | – | – | – | > 361000 |
| COc1ccc(-c2[nH]nc3c2C(=O)c2c(O)cccc2-3)cc1 | – | – | – | – | – | 5200 | 20000 |
| COc1ccc(-c2[nH]nc3c2C(=O)c2c(NC(=O)CN4CCN(C(=N)N)CC4)cccc2-3)cc1 | – | – | – | > 900 | – | 7 | 26 |
| COc1ccc(-c2c3c(nn2C)-c2ccccc2C3=O)cc1 | – | – | – | – | – | > 340000 | > 340000 |
| COc1ccc(-c2[nH]nc3c2C(=O)c2c(N)cccc2-3)cc1 | – | – | – | – | – | 8400 | 23000 |
| COc1ccc(-c2[nH]nc3c2C(=O)c2c(NC(=O)CN4CCC(CN)CC4)cccc2-3)cc1 | 600 | – | – | 70 | – | 12 | 20 |
| COc1ccc(-c2[nH]nc3c2C(=O)c2c(NC(=O)CN(C)C)cccc2-3)cc1 | – | – | – | – | – | 44 | 900 |
| COc1ccc(-c2[nH]nc3c2C(=O)c2c(NC(=O)CN4CCNCC4)cccc2-3)cc1 | – | – | – | – | – | 33 | 113 |
| CCNCC(=O)Nc1cccc2c1C(=O)c1c-2n[nH]c1-c1ccc(OC)cc1 | – | – | – | – | – | 130 | 917 |
| COc1ccc(-c2[nH]nc3c2C(=O)c2c(NC(=O)NN4CCCCC4)cccc2-3)cc1 | – | – | – | – | – | 22 | 12 |
| COc1ccc(-c2[nH]nc3c2C(=O)c2c(NC(=O)CN4CCN(C(N)=O)CC4)cccc2-3)cc1 | > 400 | – | – | 47 | > 5200 | 8 | 64 |
| CCN(CC)C(=O)Nc1cccc2c1C(=O)c1c(-c3ccc(OC)cc3)n[nH]c1-2 | – | – | – | – | – | > 1300 | > 1300 |
| COc1ccc(-c2[nH]nc3c2C(=O)c2cc(N)ccc2-3)cc1 | – | – | – | – | – | 210000 | 108000 |
| COc1ccc(-c2[nH]nc3c2C(=O)c2c(NC(=O)CN4CCC(CO)CC4)cccc2-3)cc1 | – | – | – | – | – | 11 | 82 |
| CCCCNC(=O)Nc1cccc2c1C(=O)c1c(-c3ccc(OC)cc3)n[nH]c1-2 | – | – | – | – | – | 84 | 780 |
| COc1ccc(-c2[nH]nc3c2C(=O)c2c(NC(=O)NCc4ccncc4)cccc2-3)cc1 | > 24000 | – | – | 378 | > 58000 | 29 | 1150 |
| COc1ccc(-c2[nH]nc3c2C(=O)c2c(NC(=O)CN)cccc2-3)cc1 | – | – | – | – | – | > 720 | > 1400 |
